Only some compounds are listed: those with a hit (about 3.7% of all), similar ones and a draw of the others.
RAM inhibit: inhibitors of the yeast RAM network. S. cerevisiae dse1pr::URA3 reporter, 5-FOA growth OD615, 2 d; analog-sensitive cbk1-as2 kinase mutant strain. inhibition, % at 50 µM. 190,000 tested, 1.8% active;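 active = inhibition above a set limit, 3 SD over mean compound inhibition, cut at about 8.4% in these data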;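 note: 0% = DMSO-only wells with no growth and 100% = 10 µM 1-NA-PP1 full growth; inhibition rescues growth on 5-FOA so higher OD means more RAM inhibition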
Yeast life ext: extends the lifespan of yeast | S. cerevisiae growth with nicotinamide, OD615; deaD strain in restrictive glucose medium | 130,000 tested, 0.68% active | inhibition of the nicotinamide effect, % at 10 µM;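 active = inhibition above a set limit, placed 3 SD over the median of all compounds, cut at about 26% in these data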;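 note: 0% = nicotinamide-treated wells and 100% = cells grown without nicotinamide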
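System: Modified budding yeast, DeaD strain | Buffer or medium: Restrictive glucose medium | Also added: 1.5 mM nicotinamide | Doses: 10 µM single point, 0.25% DMSO | Schedule: 48 h compound exposure at 30 °C, humidified | Detection: Absorbance at 615 nm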
INS promoter inh: TRM-6 insulin promoter activity inhibition; AID 1273; inhibition, % at 2 µM; 130,000 tested, 0.9% active; TRM-6 cells, insulin promoter-eGFP reporter, imaging; reporter expression induced with tamoxifen;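 active = inhibition above the mean plus 3 SD, with well images judged a real hit on visual review, cut at about 60% in these data, passing the limit was not always enough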
BB579 growth dn: chemicals that inhibit yeast BB579 growth in restrictive medium (lifespan-shortening candidates); inhibition, % at 10 µM; 140,000 tested, 0.51% active; AID 804; S. cerevisiae BB579 growth, OD615, 48 h;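 active = inhibition above a set limit, 3 SD over the mean compound inhibition, cut at about 44% in these data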
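System: Saccharomyces cerevisiae DeaD strain BB579, replicative lifespan model yeast. Buffer or medium: restrictive glucose-based CSMM-D medium. Doses: one dose, 10 µM compound with 0.25% DMSO. Timing: 4 h preincubation and 48 h exposure at 30 °C. Detection: turbidity as optical density at 615 nm. Benchmarks: amphotericin B 10 µg/mL, positive.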
HMGR II inh: blocks class II HMG-CoA reductase of Enterococcus faecalis; purified E. faecalis HMGR, NADPH absorbance 340 nm kinetic; inhibition, % at 10 µM; 190,000 tested, 0.41% active;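 active = inhibition above a set limit, the median over all tested compounds plus 3 SD, cut at about 9.5% in these data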;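 note: enzyme runs in reverse so mevalonate oxidation gives rising NADPH absorbance; 0% = complete reaction with DMSO and 100% = background rate lacking mevalonate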
Active calls of the source: *; i = inactive; · = not tested or not shown.

SMILES	RAM inhibit	Yeast life ext	INS promoter inh	BB579 growth dn	HMGR II inh
CCC(=O)c1ccc(Oc2ccc(C(=O)c3ccc(C)cc3)cc2[N+](=O)[O-])cc1	11*	2	-62	-27	-3
O=C(NC1CC1)C1CCN(C2CCN(C(=O)/C=C/c3ccc(F)cc3)CC2)CC1	0	·	·	·	1
COc1ccc(N2C(=O)N(Cc3cccc(F)c3)c3ccccc3S2(=O)=O)cc1	8.8*	·	-64	·	-2
CC(C)(C)N(Cc1ccccc1)C(=O)c1ccc(Cl)cc1[N+](=O)[O-]	2	·	·	·	-2
CCSc1nnc(NC(=O)COc2cccc3ccccc23)s1	9.7*	-6	22	-40	-2
O=C(NCc1ccc2c(c1)OCO2)c1ccc(NS(=O)(=O)c2ccc3c(c2)OCCO3)cc1	8.5*	-5	28	-24	1
CSc1ccc(/C=C/C(=O)c2ccc(NC(=O)C(C)C)cc2)cc1	10*	-7	·	-3	0
COc1cccc(-c2csc(N3CCN(C(=O)Nc4ccc(Cl)cc4)CC3)n2)c1	3	·	35	·	9.9*
CCC(C)(C)n1nnnc1C(c1cc2cc(C)cc(C)c2[nH]c1=O)N1CCCC1 (stereo not given)	0	7	-15	-22	2
CCCC(=O)C1C(=O)CC(C)(C)C(c2cc(C)no2)C1=O (stereo not given)	0	56*	26	-48	-2
CCCOc1ccc(C(=O)CCNc2cccc(Cl)c2)cc1	9.8*	·	·	·	-1
O=C(c1cnn2c(C(F)(F)F)cc(-c3ccc(Br)cc3)nc12)N1CCOCC1	2	-13	36	-5	1
CC(=O)Nc1ccc(SCC(=O)N(C)C2CCS(=O)(=O)C2)cc1 (stereo not given)	3	·	33	·	-1
CCNc1nc(N)nc(-c2cc(Cl)ccc2O)n1	4	-6	62*	9	-2
COc1ccc(/C=N/n2cnnc2)cc1Cn1nc(C)c([N+](=O)[O-])c1C	0	·	-33	·	11*
C=CCn1c(SCc2ccccc2)nc2scc(-c3ccc(C)o3)c2c1=O	11*	6	-19	-44	-1
Cc1cc(C)c2c(N)c(C(=O)c3ccc(Cl)cc3)sc2n1	1	-5	72*	-28	0
CCOC(=O)c1nnn(-c2nonc2N)c1CN1CCc2ccccc2C1	-1	62*	46	-38	-3
COc1cccc(C2=NCCc3cc4c(cc32)OCO4)c1OC	0	7	31	-52	-1
CCCCOc1ccc(/C=C/C(=O)OCC(=O)NC(=O)NCC(C)C)cc1OCC	6	6	·	-16	-5
CCOC(=O)c1cnc(SC)nc1Oc1cccc(NS(=O)(=O)c2ccc(F)cc2)c1	9.8*	2	45	-33	3
CCN(c1ccccc1)S(=O)(=O)c1ccc(OCC(=O)Nc2cc(C)on2)cc1	1	-9	-28	-16	1
CS(=O)(=O)N1CCN(CC(=O)NC2CCCCC2)CC1	0	·	·	·	-8
COc1ccccc1OCCSc1nc2ccc([N+](=O)[O-])cc2s1	1	-5	0	-44	2
CCNc1nc(NCC)nc(SCCOC(=O)Nc2ccc(Cl)cc2Cl)n1	10*	-3	-29	-18	0
SMILES	RAM inhibit	Yeast life ext	INS promoter inh	BB579 growth dn	HMGR II inh
COC(=O)c1[nH]c2ccc(C)cc2c1NS(=O)(=O)c1ccc(F)c(C)c1	1	-23	42	-39	0
COCC(C)n1c(SCC(=O)N2CCc3ccccc3C2)nc2ccccc2c1=O (stereo not given)	-1	6	-21	-26	1
COc1ccc(CN(CC(=O)NC2CCCC2)C(=O)c2ccc(-c3ccccc3)[nH]2)cc1	8.8*	·	-50	·	1
Cc1nnc(-c2cccc(Br)c2)c2cn(-c3ccc(Br)cc3)nc12	2	-11	·	-21	-3
Cc1c(C(=O)NC(=S)Nc2ccc(N3CCOCC3)cc2)cccc1[N+](=O)[O-]	6	·	13	·	-4
COc1cc(CNCc2ccccn2)ccc1OCc1cccc(Cl)c1	-1	-17	-25	1	-6
CCN(CC)Cc1c(C(=O)N2CCc3ccccc3C2)nc2ccc(Cl)cn12	0	·	·	·	17*
CCOC(=O)CNc1nc(C(C)(C)C)nc2c1nnn2Cc1ccccc1Cl	10*	2	-11	-12	-6
O=C(CSc1nnnn1-c1cccc2ccccc12)NC(C(=O)O)(c1ccccc1)c1ccccc1	8.8*	·	·	·	1
CSc1ccc(C(=S)N2CCN(Cc3ccccc3)CC2)cc1	0	31*	71	-68	1
Nc1cccc2c1C(=O)N(C(=O)c1ccc(Cl)c(S(=O)(=O)N3CCCCCC3)c1)C2=O	-1	75*	-13	-48	-4
COc1ccc(CNC(=O)C2CCCN2S(=O)(=O)c2ccc(S(=O)(=O)N(C)C)cc2)cc1 (stereo not given)	3	-10	0	-45	-2
CCOc1cc(C2c3c(oc4cc(C)c(Cl)cc4c3=O)C(=O)N2Cc2ccco2)ccc1O (stereo not given)	8.4*	-8	7	-62	1
CCC(=O)c1ccc(OCC(=O)NC2(C#N)CCCCC2)cc1	0	·	21	·	4
CCOC(=O)CN1C(=O)N[C@@H](c2ccccc2)C(C(C)=O)=C1C	1	-4	60*	-14	-8
O=C(CCCC(=O)N(CC(=O)NC1CCCCC1)Cc1ccc2c(c1)OCO2)Nc1ccccn1	2	28*	-63	-27	1
Cc1ccc(OCC(=O)Nc2ccc(S(=O)(=O)Nc3onc(C)c3C)cc2)cc1	10*	-8	50	-49	-8
COCCNC(=S)N1CCN(Cc2cccc(OC)c2)CC1	0	·	·	·	3
CS/C(=N\S(=O)(=O)c1cccs1)Nc1ccc(Cl)cc1	0	6	·	-35	0
Cc1cc(=O)oc2cc(OCCSc3nnc(-c4ccccc4)o3)ccc12	11*	-3	6	-7	-4
COc1cc(N/C(N)=N/c2nc(C)cc(C)n2)c(OC)cc1Cl	1	·	·	·	-9
Cc1cccc(OCC(=O)Nc2nonc2NC(=O)COc2cccc(C)c2)c1	3	·	-39	-8	-1
CCOC(=O)/C(C#N)=C/c1ccc(OC)c(OC)c1	1	-22	·	-29	-1
O=C(N/N=C/c1ccccc1)c1c(O)c2ccccc2[nH]c1=O	0	59*	·	-29	2
Cc1cc(C)c2c(c1)NC(c1cc3c(cc1Br)OCO3)C1CC=CC21 (stereo not given)	3	1	30	-36	-3
SMILES	RAM inhibit	Yeast life ext	INS promoter inh	BB579 growth dn	HMGR II inh
CCOc1ccccc1C1C(C#N)=C(N)Oc2cc(C)n(C)c(=O)c21 (stereo not given)	4	9	-4	-20	2
COc1ccc(S(=O)(=O)n2ccc(C(C)Oc3ccc(-c4ccccc4)c(F)c3)n2)cc1 (stereo not given)	4	0	-21	-88	0
COc1ccc(C(=O)OCn2nnc3ccccc3c2=O)cc1	5	·	18	·	-5
Cc1ccc(-n2cnc3cc(NCc4cccs4)ccc32)cc1	1	-21	7	50*	-1
Cc1ccc(S(=O)(=O)N2CCCC2C(=O)OCc2ccccc2)cc1 (stereo not given)	9.4*	8	11	-10	0
COc1cc(S(=O)(=O)Nc2ccc3cn[nH]c3c2)ccc1Cl	0	·	·	·	12*
O=S(=O)(Nc1nc2ccccc2nc1Cl)c1ccccc1	0	30*	·	-4	-8
Cc1nn(CC(=O)Nc2ccc(S(=O)(=O)N(C)C)cc2)c(C)c1[N+](=O)[O-]	1	-3	-17	-5	1

Bioassay records deposited in PubChem BioAssay by several laboratories.
